Results collected from several papers.
Lines come from different studies, so protocols differ. pIC50: −log10 of the molar value. ≈ marks a conversion by molar mass, not a printed value.

Structure (SMILES)	tested on	assay	test system	conditions	measurement	result
COC(=O)c1cc(-c2cccc(NC(=S)Nc3ccccc3Cl)c2)on1	Mycolicibacterium fortuitum	microbial growth, broth dilution	ATCC6841	48 h	MIC	> 64 µg/mL
CC(C)CN(C[C@@H](O)[C@H](Cc1ccccc1)NC(=O)O[C@H]1CO[C@H]2OCC[C@H]21)S(=O)(=O)c1ccc(N)cc1	Human immunodeficiency virus 1	viral replication	MT4	–	pIC50	8.49
CO[C@H]1/C=C/O[C@@]2(C)Oc3c(C)c(O)c4c(O)c(c(/C=N/N5CCN(C)CC5)c(O)c4c3C2=O)NC(=O)/C(C)=C\C=C\[C@H](C)[C@H](O)[C@@H](C)[C@@H](O)[C@@H](C)[C@H](OC(C)=O)[C@@H]1C	Mycolicibacterium fortuitum	microbial growth	ATCC6841	–	MIC	3.1 to 6.2 µg/mL
CO[C@H]1/C=C/O[C@@]2(C)Oc3c(C)c(O)c4c(O)c(c(/C=N/N5CCN(C)CC5)c(O)c4c3C2=O)NC(=O)/C(C)=C\C=C\[C@H](C)[C@H](O)[C@@H](C)[C@@H](O)[C@@H](C)[C@H](OC(C)=O)[C@@H]1C	Mycobacterium marinum	microbial growth	–	5 days	MIC	< 0.78 µM
COC(=O)c1cc(-c2cccc(NC(=O)NCc3ccccc3)c2)on1	Mycolicibacterium fortuitum	microbial growth, broth dilution	ATCC6841	48 h	MIC	> 64 µg/mL
NCC(=O)Nc1ccc(-n2nc(C(F)(F)F)cc2-c2ccc3c(ccc4ccccc43)c2)cc1	Human immunodeficiency virus 1	viral replication, inhibitor	human PBMC	clinical isolate	IC90	2.25 µM
Nc1nc(O)c2ncn(COC(CO)CO)c2n1	Cowpox virus	microbial growth	–	–	MIC50	> 100 µM
COC(=O)c1cc(-c2cccc(NC(=S)Nc3cccc(Br)c3)c2)on1	Mycolicibacterium fortuitum	microbial growth, broth dilution	ATCC6841	48 h	MIC	> 64 µg/mL
N.N.[Cl][Pt][Cl]	184B5	cell growth or viability	–	–	pIC50	5.24
CCOC(=O)c1c(CSc2ccccc2)n(C)c2cc(Br)c(O)c(CN(C)C)c12	Cowpox virus	microbial growth	–	–	MIC50	> 37 µM
N#Cc1ccc(NC(=S)NN=Cc2ccccc2)cc1	CCRF-CEM	cell growth or viability	–	72 h	IC50	83 µg/mL
N.N.[Cl][Pt][Cl]	PK-59	cell growth or viability, MTT	–	24 h	pIC50	5.58
CC(C(=O)N1CCCCC1)c1cccc(C(OC(=O)N2CCCCC2)c2ccccc2)c1 (stereo not shown)	CCRF-CEM	cell growth or viability	–	72 h	pIC50	4.89
O=c1[nH]c(=O)n([C@H]2C[C@H](O)[C@@H](CO)O2)cc1/C=C/Br	Cowpox virus	microbial growth	–	–	MIC50	50 µM (≈ 16.7 µg/mL)
[H]/N=C(/N)N[C@H]1[C@H](O)[C@@H](O)[C@H](O[C@@H]2O[C@@H](C)[C@](O)(C=O)[C@H]2O[C@@H]2O[C@@H](CO)[C@H](O)[C@@H](O)[C@@H]2NC)[C@@H](N/C(N)=N\[H])[C@@H]1O	Mycolicibacterium fortuitum	microbial growth	ATCC6841	–	MIC	50 µg/mL
COC(=O)c1cc(-c2cccc(NC(=O)Nc3ccc(F)cc3)c2)on1	Mycolicibacterium fortuitum	microbial growth, broth dilution	ATCC6841	48 h	MIC	> 64 µg/mL
CC(C(=O)n1nnc2ccccc21)c1cccc(C(OC(=O)n2nnc3ccccc32)c2ccccc2)c1 (stereo not shown)	CCRF-CEM	cell growth or viability	–	72 h	pIC50	4.17
COC(=O)c1cc(-c2cccc(NC(=S)Nc3ccc(C#N)cc3)c2)on1	Mycolicibacterium fortuitum	microbial growth, broth dilution	ATCC6841	48 h	MIC	64 µg/mL
N#Cc1ccc(NC(=S)NN=Cc2ccc(N(CCCl)CCCl)cc2)cc1	CCRF-CEM	cell growth or viability	–	72 h	IC50	0.7 µg/mL
